Test results from ChEMBL document CHEMBL3769318, “The Rational Design of Selective Benzoxazepin Inhibitors of the α-Isoform of Phosphoinositide 3-Kinase Culminating in the Identification of (S)-2-((2-(1-Isopropyl-1H-1,2,4-triazol-5-yl)-5,6-dihydrobenzo[f]imidazo[1,2-d][1,4]oxazepin-9-yl)oxy)propanamide (GDC-0326)” (J Med Chem, 2016).

What was measured:
[1] = molecular target: Phosphatidylinositol 4,5-bisphosphate 3-kinase catalytic subunit alpha isoform (Homo sapiens, UniProt P42336); test: Inhibition of recombinant PI3K alpha (unknown origin) using PIP2 as substrate by fluorescence polarization assay; details: read-out: Ki(app)
Hepatocyte [2] = test: Drug metabolism in human hepatocytes; type: ADME, cell-based
[3] = Clearance in Sprague-Dawley rat at 1 mg/kg, iv; type: ADME, organism-based; details: in vivo
Hepatocyte [4] = test: Drug metabolism in rat hepatocytes; type: ADME, cell-based
[5] = Antiproliferative activity against human MCF7-neo/Her2 cells after 3 days by luminescence plate reader method; type: functional, cell-based; details: 72 h
[6] = Antiproliferative activity against human PC3 cells after 4 days by luminescence plate reader method; type: functional, cell-based; details: PC-3, 96 h
[7] = Oral bioavailability in NCR nude mouse at 25 mg/kg; type: ADME, organism-based; details: in vivo
animal or person [8] = details: Homo sapiens, po, 504 h, read-out: TGI
Mus musculus [9] = species on record: Mus musculus; test: animal or person; details: 1 h, read-out: INH
[10] = Plasma protein binding in CD-1 mouse at 5 uM after 4 hrs by LC-MS/MS analysis; type: ADME, cell-free; details: mouse, 4 h, 5 µM
In short: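 Equilibrium dialysis of pooled plasma (n ≥ 3) spiked with compound at 5 µM total against PBS pH 7.4, 37 °C, 5% CO2, for 4 h; plasma and buffer concentrations measured by LC-MS/MS; percent unbound calculated as buffer/plasma ×100.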

[11] = Toxicity in nude mouse xenografted with human MCF7-neo/Her2 cells; type: organism-based
In short: (§1)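 Breast cancer xenografts: MCF7-neo/HER2 grown in nude mice, KPL-4 in scid beige mice. Compound given orally once daily for 21 days at 0.78, 1.56, 3.25, 6.25 or 12.5 mg/kg in 0.5% methylcellulose/0.2% Tween-80, versus vehicle-treated mice. Tolerability judged by body weight loss, with under 10% loss as the criterion.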

[12] = Cytotoxicity against human KPL4 cells after 4 days by luminescence plate reader method; type: functional, cell-based; details: KPL4, 96 h
[13] = Toxicity in SCID beige mouse xenografted with human KPL4 cells; type: organism-based; details: in vivo; in short: as §1
animal or person [14] = details: Homo sapiens, KPL4, po, 504 h, read-out: TGI
[15] = Clearance in NCR nude mouse at 1 mg/kg, iv; type: ADME, organism-based; details: in vivo
Mus musculus [16] = test: Volume of distribution at steady state in NCR nude mouse at 1 mg/kg, iv; details: in vivo

Phosphatidylinositol 4,5-bisphosphate 3-kinase catalytic subunit alpha isoform, sequence (P42336 whole entry, canonical isoform): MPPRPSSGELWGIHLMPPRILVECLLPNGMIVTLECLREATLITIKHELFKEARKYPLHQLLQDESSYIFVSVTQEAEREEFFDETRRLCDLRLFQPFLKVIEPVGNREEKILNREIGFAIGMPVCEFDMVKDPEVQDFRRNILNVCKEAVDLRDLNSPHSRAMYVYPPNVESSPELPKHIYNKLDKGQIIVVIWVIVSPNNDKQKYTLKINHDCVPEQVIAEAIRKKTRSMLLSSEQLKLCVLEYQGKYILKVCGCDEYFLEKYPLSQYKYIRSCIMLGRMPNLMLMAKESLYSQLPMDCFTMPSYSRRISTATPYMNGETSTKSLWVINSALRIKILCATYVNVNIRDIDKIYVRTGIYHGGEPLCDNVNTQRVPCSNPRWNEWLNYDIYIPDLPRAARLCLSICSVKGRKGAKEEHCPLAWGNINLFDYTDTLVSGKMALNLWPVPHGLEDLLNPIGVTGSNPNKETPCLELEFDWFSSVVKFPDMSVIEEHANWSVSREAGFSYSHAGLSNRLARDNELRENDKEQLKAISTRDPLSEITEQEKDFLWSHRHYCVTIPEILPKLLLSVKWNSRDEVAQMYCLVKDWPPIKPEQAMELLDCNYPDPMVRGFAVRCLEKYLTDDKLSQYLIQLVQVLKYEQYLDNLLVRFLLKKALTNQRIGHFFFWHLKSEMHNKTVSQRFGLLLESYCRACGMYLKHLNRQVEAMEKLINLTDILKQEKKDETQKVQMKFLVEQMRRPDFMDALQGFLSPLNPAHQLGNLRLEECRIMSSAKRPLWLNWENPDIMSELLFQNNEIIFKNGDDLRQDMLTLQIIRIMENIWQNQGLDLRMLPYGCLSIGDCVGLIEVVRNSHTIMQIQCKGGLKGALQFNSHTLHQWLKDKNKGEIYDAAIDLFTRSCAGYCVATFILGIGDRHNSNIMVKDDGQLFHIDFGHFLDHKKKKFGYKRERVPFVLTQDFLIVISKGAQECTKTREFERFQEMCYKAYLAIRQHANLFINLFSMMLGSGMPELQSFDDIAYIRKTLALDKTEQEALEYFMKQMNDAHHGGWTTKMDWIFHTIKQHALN

With CC(C)n1ncnc1-c1cn2c(n1)-c1cnc(N3CCC[C@H]3C(N)=O)cc1OCC2 the Ki [1] was 0.1 nM, the Drug metabolism (Hepatocyte [2]) was “metabolite_notdetected” and the clearance [3] was 83 mL/min/kg. For the same molecule, the Drug metabolism (Hepatocyte [4]) was “metabolite_notdetected”.
Work on CC(C)n1ncnc1-c1cn2c(n1)-c1cnc(OCC(N)=O)cc1OCC2 yielded a Ki [1] of 0.9 nM.
With COc1cc2c(cn1)-c1nc(-c3ncnn3C(C)C)cn1CCO2 the Ki [1] was 3.6 nM.
Molecule CC[C@H](Oc1ccc2c(c1)OCCn1cc(-c3ncnn3C(C)C)nc1-2)C(N)=O has an EC50 [5] of 200 nM, an EC50 [6] of 2900 nM and a Ki [1] of 0.5 nM.
CC(C)n1ncnc1-c1cn2c(n1)-c1cnc(N3CCCC3)cc1OCC2 showed a Ki [1] of 1.3 nM and a clearance [3] of 125 mL/min/kg.
CC(C)n1ncnc1-c1cn2c(n1)-c1ccc(OCC(N)=O)cc1OCC2 gave an EC50 [5] of 200 nM, an EC50 [6] of 200 nM and a Ki [1] of 0.3 nM.
CC(C)n1ncnc1-c1cn2c(n1)-c1cnc(OC(C)(C)C(N)=O)cc1OCC2 gave a Ki [1] of 3.1 nM.
Work on COC(=O)Nc1ccc2c(c1)OCCc1cc(-c3nncn3-c3ccccc3Cl)sc1-2 yielded a Ki [1] of 1 nM.
Cc1nc(-c2cn3c(n2)-c2ccc(-c4cnn(C(C)(C)C(N)=O)c4)cc2OCC3)n(C(C)C)n1 [TASELISIB] showed an EC50 [5] of 30 nM, a bioavailability [7] of 100% and an inhibition in vivo at 25 mg/kg (animal or person [8]) of 116%. The inhibition in vivo at 25 mg/kg (Mus musculus [9]) was 74%, the PPB [10] was 97.5% and the MTD [11] was 25 mg/kg. The EC50 [12] was 10 nM, the MTD [13] was 25 mg/kg and the inhibition in vivo at 25 mg/kg (animal or person [14]) was 125%. It also gave a clearance [15] of 3 mL/min/kg and a Vdss (Mus musculus [16]) of 0.3 L/kg.
